From ChEMBL document CHEMBL1255303, “In vitro and in vivo antifungal activities of T-2307, a novel arylamidine” (2008)
In brackets after ≈: the same amount, converted by molar mass.

Key:
Assay type in all cases: functional
Candida albicans [1] = test: Antifungal activity against Candida albicans ATCC 24433 after 48 hrs by broth microdilution method; details: ATCC 24433, 48 h
Summary of the method: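 CLSI M27-A2 (yeasts) or M38-A (A. fumigatus) broth microdilution in RPMI 1640 buffered to pH 7.0 with 0.165 M MOPS. Final inocula were 0.65–2.5 × 10^3 CFU/ml for yeasts and 0.87–3.8 × 10^4 CFU/ml for filamentous fungi. Incubation was at 35°C for about 48 h (72 h for C. neoformans). MIC was the lowest concentration giving a prominent (~50%) turbidity drop versus growth control; amphotericin B required complete inhibition.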

Candida albicans [2] = test: Antifungal activity against Candida albicans ATCC 90028 after 48 hrs by broth microdilution method; details: ATCC 90028, 48 h
Summary of the method: (§1)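 CLSI M27-A2 (yeasts) / M38-A (moulds) broth microdilution in RPMI 1640 buffered to pH 7.0 with 0.165 M MOPS. Malassezia furfur got the same medium supplemented with glucose, bile salts, glycerol, glycerol monostearate and Tween 20. Final inoculum 0.65 × 10^3–2.5 × 10^3 CFU/ml for yeasts and 0.87 × 10^4–3.8 × 10^4 CFU/ml for filamentous fungi. Incubation at 35°C except M. racemosus and F. solani, which were held at 30°C.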

Candida dubliniensis = test: Antifungal activity against Candida dubliniensis ATCC MYA-577 after 48 hrs by broth microdilution method; details: ATCC MYA-577, 48 h; summary of the method: as §1
Pichia kudriavzevii [3] = test: Antifungal activity against Candida krusei IFO 0584 after 48 hrs by broth microdilution method; details: IFO 0584, 48 h; summary of the method: as §1
Cryptococcus neoformans = test: Antifungal activity against Cryptococcus neoformans ATCC 90113 after 72 hrs by broth microdilution method; details: ATCC 90113, 72 h; summary of the method: as §1
Malassezia furfur = test: Antifungal activity against Malassezia furfur NBRC 0656 after 48 hrs by broth microdilution method; details: NBRC 0656, 48 h; summary of the method: as §1
Saccharomyces cerevisiae = test: Antifungal activity against Saccharomyces cerevisiae ATCC 24657 after 48 hrs by broth microdilution method; details: ATCC 24657, 48 h; summary of the method: as §1
Trichosporon asahii = test: Antifungal activity against Trichosporon asahii JCM 2466 after 48 hrs by broth microdilution method; details: JCM 2466, 48 h; summary of the method: as §1
Aspergillus flavus = test: Antifungal activity against Aspergillus flavus NBRC 6343 after 48 hrs by broth microdilution method; details: NBRC 6343, 48 h; summary of the method: as §1
Aspergillus fumigatus [4] = test: Antifungal activity against Aspergillus fumigatus IFM 46895 after 48 hrs by broth microdilution method; details: IFM 46895, 48 h; summary of the method: as §1
Aspergillus fumigatus [5] = test: Antifungal activity against Aspergillus fumigatus IFM 49895 after 48 hrs by broth microdilution method; details: IFM 49895, 48 h; summary of the method: as §1
Aspergillus fumigatus [6] = test: Antifungal activity against Aspergillus fumigatus TIMM 0063 after 48 hrs by broth microdilution method; details: TIMM 0063, 48 h; summary of the method: as §1
Aspergillus nidulans = test: Antifungal activity against Aspergillus nidulans NBRC 33017 after 48 hrs by broth microdilution method; details: NBRC 33017, 48 h; summary of the method: as §1
Fusarium solani = test: Antifungal activity against Fusarium solani IFO 31093 after 48 hrs by broth microdilution method; details: IFO 31093, 48 h; summary of the method: as §1
Mucor racemosus = test: Antifungal activity against Mucor racemosus NBRC5403 after 24 hrs by broth microdilution method; details: NBRC5403, 24 h
Candida albicans [7] = test: Antifungal activity against Candida albicans ATCC 64124 after 47 hrs by broth microdilution method; details: ATCC 64124, 47 h
Summary of the method: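 Fluconazole-resistant or susceptible-dose-dependent ATCC C. albicans strains were tested by CLSI M27-A2 broth microdilution in RPMI 1640–0.165 M MOPS, pH 7.0, with a final inoculum of 1.1–1.5 × 10^3 CFU/ml at 35°C for about 47 h. MIC was the lowest concentration with a prominent (~50%) turbidity decrease relative to growth control; amphotericin B was read at complete inhibition.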

Candida albicans [8] = test: Antifungal activity against Candida albicans ATCC 64550 after 47 hrs by broth microdilution method; details: ATCC 64550, 47 h
Summary of the method: (§2)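 Fluconazole-resistant or susceptible-dose-dependent C. albicans ATCC strains were tested by broth microdilution in RPMI 1640-MOPS. Inoculum was 1.1 × 10^3–1.5 × 10^3 CFU/ml, with incubation at 35°C for about 47 h. Yeast MIC was read as about 50% turbidity decrease relative to growth control, except amphotericin B, read at complete inhibition.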

Candida albicans [9] = test: Antifungal activity against Candida albicans ATCC MYA-2732 after 47 hrs by broth microdilution method; details: ATCC MYA-2732, 47 h; summary of the method: as §2
[10] = system: Meyerozyma guilliermondii; test: Antifungal activity against Candida guilliermondii clinical isolates after 48 hrs by broth microdilution method
Summary of the method: (§3)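 Clinical isolates from Japanese hospitals or culture collections were tested by broth microdilution in RPMI 1640-MOPS. Inoculum was 0.57 × 10^3–2.5 × 10^3 CFU/ml for yeasts and 0.4 × 10^4–3.3 × 10^4 CFU/ml for filamentous fungi. Incubation was at 35°C for about 48 h, or 72 h where footnoted. Results were summarised as MIC range, MIC50 and MIC90.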

Pichia kudriavzevii [11] = test: Antifungal activity against Candida krusei clinical isolates after 48 hrs by broth microdilution method
Summary of the method: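 Japanese hospital Candida isolates were tested by CLSI M27-A2 broth microdilution in RPMI 1640–MOPS, pH 7.0, with inocula of 0.57–2.5 × 10^3 CFU/ml at 35°C for about 48 h. Inocula came from 24-h potato dextrose agar cultures. MIC was the lowest concentration with about 50% turbidity reduction versus growth control (complete inhibition for amphotericin B). Range, MIC50 and MIC90 were reported.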

Candida tropicalis = test: Antifungal activity against Candida tropicalis clinical isolates after 48 hrs by broth microdilution method; summary of the method: as §3
Aspergillus fumigatus [12] = test: Antifungal activity against Aspergillus fumigatus clinical isolates after 48 hrs by broth microdilution method; summary of the method: as §3
Aspergillus fumigatus [13] = test: Antifungal activity against Aspergillus fumigatus IFM 46895 infected ICR mouse after 6 days; details: IFM 46895, 144 h
Summary of the method: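 Male ICR mice, 4 weeks old and SPF, were made neutropenic with intraperitoneal cyclophosphamide. The schedule was 200 mg/kg on day −3 (day −4 for Cryptococcus) plus 100 mg/kg on day +1. Infection was by tail-vein injection of 0.2 ml suspension: C. albicans 3.0 × 10^4, C. neoformans 9.1 × 10^4, A. fumigatus conidia 8.4 × 10^4 CFU/mouse. Drugs were given subcutaneously once daily for 7 days from 2 h post-infection; controls received saline. Groups had 8–10 mice.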

- MIC (Candida albicans [1]): 1 ng/mL (≈ 0.00229 µM)
- MIC (Candida albicans [2]): 1 ng/mL (≈ 0.00229 µM)
- MIC (Candida dubliniensis): 1 ng/mL (≈ 0.00229 µM)
- MIC (Pichia kudriavzevii [3]): 1 ng/mL (≈ 0.00229 µM)
- MIC (Cryptococcus neoformans): 7.8 ng/mL (≈ 0.0178 µM)
- MIC (Malassezia furfur): 0.0313 µg/mL (≈ 0.0715 µM)
- MIC (Saccharomyces cerevisiae): > 64 µg/mL
- MIC (Trichosporon asahii): 64 µg/mL (≈ 146 µM)
- MIC (Aspergillus flavus): 0.5 µg/mL (≈ 1.14 µM)
- MIC (Aspergillus fumigatus [4]): 0.0625 µg/mL (≈ 0.143 µM)
- MIC (Aspergillus fumigatus [5]): 0.5 µg/mL (≈ 1.14 µM)
- MIC (Aspergillus fumigatus [6]): 1 µg/mL (≈ 2.29 µM)
- MIC (Aspergillus nidulans): 0.0156 µg/mL (≈ 0.0356 µM)
- MIC (Fusarium solani): 0.125 µg/mL (≈ 0.286 µM)
- MIC (Mucor racemosus): 2 µg/mL (≈ 4.57 µM)
- MIC (Candida albicans [7]): 1 ng/mL (≈ 0.00229 µM)
- MIC (Candida albicans [8]): 0.5 ng/mL (≈ 0.00114 µM)
- MIC (Candida albicans [9]): 1 ng/mL (≈ 0.00229 µM)
- MIC50 [10]: 2 ng/mL (≈ 0.00457 µM)
- MIC90 [10]: 3.9 ng/mL (≈ 0.00891 µM)
- MIC50 (Pichia kudriavzevii [11]): 1 ng/mL (≈ 0.00229 µM)
- MIC90 (Pichia kudriavzevii [11]): 2 ng/mL (≈ 0.00457 µM)
- MIC50 (Candida tropicalis): 0.5 ng/mL (≈ 0.00114 µM)
- MIC90 (Candida tropicalis): 0.5 ng/mL (≈ 0.00114 µM)
- MIC50 (Aspergillus fumigatus [12]): 1 µg/mL (≈ 2.29 µM)
- MIC90 (Aspergillus fumigatus [12]): 2 µg/mL (≈ 4.57 µM)
SMILES: N=C(N)c1ccc(OCCCC2CCN(CCCOc3ccc(C(=N)N)cc3)CC2)cc1
- MFC (Candida albicans [1]): > 64 µg/mL
- MFC (Candida albicans [2]): > 64 µg/mL
- MFC (Candida dubliniensis): > 64 µg/mL
- MFC (Pichia kudriavzevii [3]): 2 ng/mL (≈ 0.00457 µM)
- MFC (Cryptococcus neoformans): 0.0625 µg/mL (≈ 0.143 µM)
- MFC (Malassezia furfur): 2 µg/mL (≈ 4.57 µM)
- MFC (Saccharomyces cerevisiae): > 64 µg/mL
- MFC (Trichosporon asahii): > 64 µg/mL
- MFC (Aspergillus flavus): 8 µg/mL (≈ 18.3 µM)
- MFC (Aspergillus fumigatus [4]): > 64 µg/mL
- MFC (Aspergillus fumigatus [5]): > 64 µg/mL
- MFC (Aspergillus fumigatus [6]): > 64 µg/mL
- MFC (Aspergillus nidulans): 0.0313 µg/mL (≈ 0.0715 µM)
- MFC (Fusarium solani): > 64 µg/mL
- MFC (Mucor racemosus): > 64 µg/mL
- ED50 (Aspergillus fumigatus [13]): 0.391 mg/kg
